ChEMBL document CHEMBL4513216, “Probing the Open Global Health Chemical Diversity Library for Multistage-Active Starting Points for Next-Generation Antimalarials” (ACS Infect Dis, 2020)

Experiment: Toxicity liver stage against HepG2, at 10uM
Assay type: cell-based
Parameters: test concentration 10 uM, cell line HepG2-A16-CD81EGFP
Details: human, HepG2-A16-CD81EGFP cells; read-out: INHIBITION
Summary of the method: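 Uninfected HepG2-A16-CD81EGFP cells, 3 × 10^3 per well, 1536-well, plated on prespotted compound at 10 μM final, parasite-free screening media added to match infected plates; puromycin 10 μM positive, DMSO 0.5% negative; run in parallel with 48 h PbLuc assay at 37 °C, 5% CO2; viability by CellTiter-Glo luminescence, normalized to controls.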

SMILES | cytotoxicity at 10 µM
Cc1cccc(SC2CCN(Cc3nc(CC4CC4)no3)CC2)c1 | -6.51%
CC(=O)N1N=C(COc2ccc(C)cc2)OC1c1ccc(N(C)C)cc1 (stereo not given) | -3.33%
CC(=O)c1cn(CCC(=O)N[C@@H](CC(C)C)C(=O)O)c2ccccc12 | 2.1%
COc1cccc(-c2nc(C)c(C(=O)N[C@@H](CCSC)C(=O)O)s2)c1 | -1.64%
Cc1ccsc1C1CC(=O)Nc2c1cnn2C(C)C (stereo not given) | -7.7%
Cc1cccc(OC2CCN(C(=O)c3ccc4c(c3)OCO4)CC2)n1 | -5.51%
COCCN(Cc1ccoc1)C(=O)c1ccccn1 | 9.24%
COc1cc(N2CC3(CCN(c4ncccn4)C3)C2)ncn1 | 9.79%
CCS(=O)(=O)N1C[C@@H]2COC[C@@H](Cc3nc(C)no3)[C@@H]2C1 | 9.04%
CN(C)Cc1nn(C)c2c1CN(C(=O)Nc1ccc(F)cc1)C2 | 6.04%
COCCC1COC2(CCN(C(=O)C3CCC3)CC2)C1 (stereo not given) | 8.25%
O=C(c1ccc[nH]1)N1CCCC2(CCCN2Cc2cccnc2)C1 (stereo not given) | 3.83%
O=C(C1CC1)N1CC[C@H]2[C@@H]1CCC(=O)N2c1ccccc1 | 10.8%
CCS(=O)(=O)NCC1OCCc2cn(CCOC)nc21 (stereo not given) | 9.43%
c1nc2c(c(C3CCOC3)n1)CCN(Cc1ccoc1)CC2 (stereo not given) | 7.01%
COc1ccc(Br)c(C(=O)NCC2CCN(C(=O)c3ccoc3)CC2)c1 | -21.7%
Fc1cnc(N2CCO[C@H]3CN(CC4CCC4)C[C@H]32)nc1 | -8.71%
CCn1cc(-c2cc(C(F)(F)F)nn2CCC#N)cn1 | 3.93%
CCn1cncc1CN1CCc2nc3sccc3c(=O)n2CC1 | -2.55%
CCc1ncc(CN2C[C@@H]3C[C@@H](O)CN3C[C@@H]2Cc2ccccc2)cn1 | -5.02%
O=C1NC2(CCc3ccccc31)CCN(C(=O)c1cccnc1)C2 (stereo not given) | 5.5%
CCS(=O)(=O)N1C[C@@H](O)[C@H](N(C)Cc2ccc(F)cc2)C1 | 4.54%

SMILES | cytotoxicity at 10 µM
CC(=O)N1CCC(c2cccc(NC3CCOCC3)n2)CC1 | 13.3%
COc1ccc(C2CNCCN2C(=O)c2cccc3ncccc23)cc1 (stereo not given) | -8.73%
Cc1nc(C2CCCN(C(C)C)C2)sc1Br (stereo not given) | -4.52%
c1ccc(CCN2CCCC2c2ccnc(Nc3ncccn3)n2)cc1 (stereo not given) | 2.14%
CNc1cc(C)nc(C2CN(Cc3ccc(C)nc3)CCO2)c1 (stereo not given) | -2.29%
O=C(Nc1ccccc1)N1CCn2c(nnc2C2CCNCC2)C1 | -3.84%
CC(C)NC(=O)N1CCC2(CC1)CN(C(=O)NC(C)C)CCO2 | 11.8%
O=C(NCC(O)CO)Nc1cc(Br)ccc1F (stereo not given) | 1.69%
NC(=O)CN(Cc1cccc(Oc2ccccc2)c1)C(=O)C1CC1 | 4.59%
COc1ccc(CNCCc2cccc(C(N)=O)c2)cc1C | -6.81%
O=C(COc1ccccc1)NS(=O)(=O)Cc1ccccc1 | -12.3%
COC(=O)c1cc(NCc2cscn2)ccc1C | 5.17%
Cn1nc2c(cc1=O)CN(CC(=O)NC1CCCCNC1=O)CC2 (stereo not given) | 1.9%
CS(=O)(=O)c1cccc(Cl)c1C(=O)NCCN1C(=O)CCC1=O | -1.19%
CCOCCS(=O)(=O)c1nnc(NCCOC)s1 | -7.18%
CS(=O)(=O)CCCC(=O)Nc1cc(-c2cccc(F)c2F)n[nH]1 | 4.77%
Cc1noc(C)c1CNC(=O)NCCC(=O)N1CCCc2ccccc21 | -0.353%
CC(C)(C)C(=O)N1CCC(COCc2ccccc2)C1 (stereo not given) | 12.8%
Cc1csc(N2CCN(C(=O)c3cc(C4CC4)[nH]n3)CC2)n1 | 3.34%
Cc1cc(C)n(CC2CCCCN2CC(=O)Nc2ccncc2)n1 (stereo not given) | 8.69%
CC(C)NC(=O)NCCCc1cccc(F)c1 | -0.0328%
NS(=O)(=O)CCCNC(=O)C1(c2cccc(Cl)c2)CC1 | -4.02%

SMILES | cytotoxicity at 10 µM
CCOc1ccc(S(=O)(=O)NC(=O)c2c(C)noc2C(C)C)cc1 | -3.08%
CN(Cc1nccn1C)S(=O)(=O)c1cccc(C#N)c1 | 15.1%
O=C(NCCNc1ncccn1)c1scnc1Cl | -3.11%
CC(C#N)(NC(=O)COc1ccccc1Br)C1CC1 (stereo not given) | 7.45%
CC1c2cccn2CCN1S(=O)(=O)N1CCCCCC1 (stereo not given) | -2.3%
CN(CCCc1cc(-c2ccccc2)n[nH]1)C(=O)CCCn1cncn1 | -147%
CC(C)CCNC(=O)CCc1ccnc2ccccc12 | -0.69%
COc1ccc(CNC(C)c2cn[nH]c2C)cc1 (stereo not given) | 6.1%
CC(C)Cn1cnc(S(=O)(=O)NCCc2nnc3ccccn23)c1 | 6.48%
COc1ccc(CN2CCN(c3ncc(Cl)cn3)CC2)cc1 | -4.86%
CCc1ccc(Cn2nccc2NC(=O)C2CCS(=O)(=O)C2)cc1 (stereo not given) | -1.32%
O=C(NS(=O)(=O)c1cccc(F)c1)c1ccccc1F | 9.39%
Cn1c(N)nnc1SCC1OCCc2ccccc21 (stereo not given) | 0.355%
CC(=O)c1ccc(CNC(=O)c2cc(C#N)cn2C)nc1C | 5.44%
Cc1cnn(CCNCc2csc(C)n2)c1 | 5.79%
CC(C)c1noc(CCC(=O)NC(C)c2nnc3n2CCCCC3)n1 (stereo not given) | -4.35%
Cc1cc(CNC(=O)NC(C)c2ccncc2)no1 (stereo not given) | -13.5%
Cc1c(C(=O)NC(C)C(C)C)nnn1-c1cccc2c1CCN(C)C2 (stereo not given) | -9.03%
Cn1cc(N2C(=O)C[C@@H]3[C@@H]2CCN3C(=O)c2ccco2)cn1 | -107%
CCn1c2c(ccc1=O)CC(NCc1cnn(C)c1)CC2 (stereo not given) | -102%
CCN1CC(C(=O)NCc2ccc3c(c2)nc(C)n3C)CCC1=O (stereo not given) | -6.9%
CN(Cc1ccoc1)C(=O)C1(Oc2ccc(Cl)cc2)CCNCC1 | 5.73%

SMILES | cytotoxicity at 10 µM
O=C(NCCOCCO)c1cnc(-c2ccccc2)nc1O | 0.701%
O=C(CCCc1cn[nH]c1)N1C[C@H](CO)C[C@H](CN2CCCC2)C1 | -10.2%
CN1CCN(Cc2c[nH]cn2)CC12CCC(=O)N(CC1CC1)CC2 (stereo not given) | 2.98%
Cc1ccc(OCc2occc2C(=O)N2CCCCC(N)C2)cc1 (stereo not given) | -8.84%
OCCC1CN(c2nc(-c3ccncc3)nc3c2CCNCC3)CCO1 (stereo not given) | 5.05%
CN(C)S(=O)(=O)N1CCCC(c2nccn2Cc2cccnc2)C1 (stereo not given) | 4.61%
COc1cnc(CN2CCN(CC(C)C)C(=O)C2C)cc1O (stereo not given) | 3.28%
Cc1cc(C(=O)N2CCN[C@H](C)C2)c2ccc(F)cc2n1 | 13.7%
CCn1c(N)nc2cc(C(=O)NCCCc3ccccn3)cnc21 | -7.38%
CC(C)Oc1ccccc1-c1cc(CN)ccc1F | -2.69%
CN1CCCC(CCC(=O)N2CCc3onc(C(=O)N(C)C)c3C2)C1 (stereo not given) | -11%
CSCc1noc(C2CCC(=O)N(CCCN3CCCC3=O)C2)n1 (stereo not given) | 3.59%
Cc1cc(C)n(CC(C)NC(=O)c2cc(CN3CCC(O)CC3)on2)n1 (stereo not given) | 0.873%
CSc1ccccc1C(=O)N1CCOC(CCN(C)C)C1 (stereo not given) | 7.46%
Cc1cc2[nH]c(CN3CCOC(Cc4ccccc4)C3)cc(=O)n2n1 (stereo not given) | -24.1%
Cn1c(CN2CCC(O)CC2)nnc1C1CCCN(C(=O)C2CNC2)C1 (stereo not given) | 3.19%
O=C(CCCc1cn[nH]c1)N1C[C@@H](CN2CCCC2)C[C@H](CO)C1 | -8.96%
O=C(CCS(=O)(=O)c1ccccc1)NC1CCOC2(CCOCC2)C1 (stereo not given) | 7.56%
Cc1nc(O)cc(CNC(=O)CC[C@@H]2CCCN3CCCC[C@H]23)n1 | 1.87%
c1cncc(NCCCNC2CCSC2)c1 (stereo not given) | -3.62%
COCc1nc(CNC2CCC3(CCNCC3)CC2)no1 | -3.13%
O=C(Cc1ccc(O)c(Cl)c1)N1CCN(CC2CC2)[C@@H]2CS(=O)(=O)C[C@@H]21 | 5.84%

SMILES | cytotoxicity at 10 µM
Cc1ncc(-c2nc3cc(S(=O)(=O)N4CCCC4)ccc3n2C)cn1 | -21%
CCC(CC)C(=O)NS(=O)(=O)c1ccc(C#N)cc1C(F)(F)F | -15.9%
COCc1nc(C(=O)NS(=O)(=O)c2c(C)c(C)cc(C)c2C)cs1 | -8.01%
COc1ccc(F)cc1C(C)NC(=O)NCCCn1cncn1 (stereo not given) | -17.8%
Cc1ccc(NC2CCN(C(=O)c3cccc4cccnc34)CC2)nn1 | -8.31%
O=C(COc1ccc(C(F)(F)F)cc1)N1CCOCC1c1ncon1 (stereo not given) | -12.5%
OCCN1CCN(CC(O)c2ccc(OC(F)(F)F)cc2)CC1 (stereo not given) | -20.8%
Cc1ccccc1CCC(=O)N1CCCC(c2cc(C(N)=O)[nH]n2)C1 (stereo not given) | -11.3%
COc1c(CNC2CCN(c3ncccn3)CC2)c(C(C)C)nn1C | -4.81%
CCCC(C)C(=O)N1CCC(n2cccc2C(=O)OC)CC1 (stereo not given) | -10%
CC(=O)N1CCOCC2(CN(Cc3ccccn3)CCO2)C1 (stereo not given) | -3.28%
CNC(=O)CN1CCO[C@H]2CN(C(=O)c3ccncc3F)C[C@H]21 | -155%
O=C(c1ccncc1)N1CC[C@@H]2[C@@H](CC1)OCCN2c1cccnc1 | 8.25%
NC(=O)c1nc2c(s1)CCN(Cc1ccccc1)CC2 | 9.61%
O=C(CO[C@@H]1CC[C@H]2[C@H]1OCCN2CC1CCOCC1)N1CCCC1 | -11.6%
O=C(NCc1cnc2n1CCN(Cc1cccs1)C2)c1ccno1 | -110%
CC(C)CN1CCS(=O)(=O)[C@@H]2CCN(S(=O)(=O)C3CC3)CC[C@@H]21 | 7.8%
CN(C)[C@H]1COC[C@@H]2CN(Cc3ccc4c(c3)OCO4)C[C@@H]21 | 4.2%
CC(C)N(C)Cc1cncc2c1CCN(CC(=O)N(C)C)C2 | -100%
Cc1cc(CN2C[C@@H]3CN(C(=O)c4ccco4)CCO[C@@H]3C2)no1 | -141%
O=S(=O)(C1CC1)N1CCc2ncnc(-c3ccncc3)c2CC1 | -3.27%
O=c1c2c[nH]c(N3CCC(O)CC3)nc-2cn1Cc1cccc(F)c1 | 20.6%
